Measurements as given in ChEMBL document CHEMBL4689842, “EUbOPEN Chemogenomics Library wave 1” (2021).

Tested on: HEK-293T
Experiment: Multiplex assay against HEK293T;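 for Population Tubulin-Different-Phenotype (%): share of the cells with healthy nuclei that show this phenotype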
Type: toxicity, cell-based
Conditions: human
Summary of the method: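 Four dyes were applied at seeding to live cells: Hoechst33342, BioTracker Green Microtubule Cytoskeleton Dye, MitoTracker Red and Annexin V Alexa Fluor 680. Imaging after compound addition used a CQ1 microscope at 37°C and 5% CO2. CellPathfinder machine-learning gating then sorted cells into Hoechst high-intensity objects or normal cells, normal cells into healthy, pyknosed or fragmented nuclei, and pyknosed cells into mitotic or apoptotic, with tubulin, mitochondrial-mass and membrane-permeability phenotypes given as per cents of healthy-nucleus cells.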

[1] = 12 h, 1 µM, compound concentration 1 uM, replicate 1
[2] = 12 h, 1 µM, compound concentration 1 uM, replicate 2
[3] = 12 h, 10 µM, compound concentration 10 uM, replicate 1
[4] = 12 h, 10 µM, compound concentration 10 uM, replicate 2
[5] = 24 h, 1 µM, compound concentration 1 uM, replicate 1
[6] = 24 h, 1 µM, compound concentration 1 uM, replicate 2
[7] = 24 h, 10 µM, compound concentration 10 uM, replicate 1
[8] = 24 h, 10 µM, compound concentration 10 uM, replicate 2

Question: With CCN(CC)CCCCNc1ncc2cc(-c3cc(OC)cc(OC)c3)c(NC(=O)NC(C)(C)C)nc2n1 [PD-173074] as the compound, how does the “Population Apoptotic (%)” value [1] read?
Answer: 8%

Question: And the “Population Fragmented Nuclei (%)” value [1]?
Answer: 79%

Question: What about the “Population Healthy Nuclei (%)” value [1] of the same compound?
Answer: 8%

Question: And the “Population Hoechst High Intensity Objects (%)” value [1]?
Answer: 69%

Question: And the “Population Membrane Permeable-Phenotype (%)” value [1]?
Answer: 15%

Question: And the “Population Mitochondria Different-Phenotype (%)” value [1]?
Answer: 31%

Question: And the “Population Mitotic Cells (%)” value [1]?
Answer: 91%

Question: What about the “Population Normal (%)” value [1] of the same compound?
Answer: 30%

Question: And the “Population Pyknosed Nuclei (%)” value [1]?
Answer: 11%

Question: What about the “Population Tubulin-Different-Phenotype (%)” value [1] of the same compound?
Answer: 42%

Question: What about the “Total Cell Count” value [1] of the same compound?
Answer: 685

Question: And the “Population Apoptotic (%)” value [2]?
Answer: 6%

Question: And the “Population Fragmented Nuclei (%)” value [2]?
Answer: 80%

Question: What about the “Population Healthy Nuclei (%)” value [2] of the same compound?
Answer: 1%

Question: What about the “Population Hoechst High Intensity Objects (%)” value [2] of the same compound?
Answer: 80%

Question: And the “Population Membrane Permeable-Phenotype (%)” value [2]?
Answer: 66%

Question: And the “Population Mitochondria Different-Phenotype (%)” value [2]?
Answer: 0%

Question: What about the “Population Mitotic Cells (%)” value [2] of the same compound?
Answer: 93%

Question: What about the “Population Normal (%)” value [2] of the same compound?
Answer: 19%

Question: What about the “Population Pyknosed Nuclei (%)” value [2] of the same compound?
Answer: 17%

Question: What about the “Population Tubulin-Different-Phenotype (%)” value [2] of the same compound?
Answer: 66%

Question: What about the “Total Cell Count” value [2] of the same compound?
Answer: 917

Question: And the “Population Fragmented Nuclei (%)” value [3]?
Answer: 29%

Question: What about the “Population Healthy Nuclei (%)” value [3] of the same compound?
Answer: 52%

Question: What about the “Population Hoechst High Intensity Objects (%)” value [3] of the same compound?
Answer: 48%

Question: And the “Population Membrane Permeable-Phenotype (%)” value [3]?
Answer: 26%

Question: What about the “Population Mitochondria Different-Phenotype (%)” value [3] of the same compound?
Answer: 6%

Question: And the “Population Normal (%)” value [3]?
Answer: 51%

Question: What about the “Population Pyknosed Nuclei (%)” value [3] of the same compound?
Answer: 17%

Question: And the “Population Tubulin-Different-Phenotype (%)” value [3]?
Answer: 33%

Question: And the “Total Cell Count” value [3]?
Answer: 693

Question: What about the “Population Apoptotic (%)” value [4] of the same compound?
Answer: 28%

Question: And the “Population Fragmented Nuclei (%)” value [4]?
Answer: 7%

Question: What about the “Population Healthy Nuclei (%)” value [4] of the same compound?
Answer: 85%

Question: And the “Population Hoechst High Intensity Objects (%)” value [4]?
Answer: 42%

Question: What about the “Population Membrane Permeable-Phenotype (%)” value [4] of the same compound?
Answer: 22%

Question: And the “Population Mitochondria Different-Phenotype (%)” value [4]?
Answer: 24%

Question: What about the “Population Mitotic Cells (%)” value [4] of the same compound?
Answer: 71%

Question: What about the “Population Normal (%)” value [4] of the same compound?
Answer: 57%

Question: And the “Population Pyknosed Nuclei (%)” value [4]?
Answer: 7%

Question: And the “Population Tubulin-Different-Phenotype (%)” value [4]?
Answer: 71%

Question: And the “Total Cell Count” value [4]?
Answer: 1213

Question: What about the “Population Apoptotic (%)” value [5] of the same compound?
Answer: 32%

Question: What about the “Population Fragmented Nuclei (%)” value [5] of the same compound?
Answer: 84%

Question: And the “Population Healthy Nuclei (%)” value [5]?
Answer: 6%

Question: What about the “Population Hoechst High Intensity Objects (%)” value [5] of the same compound?
Answer: 55%

Question: What about the “Population Membrane Permeable-Phenotype (%)” value [5] of the same compound?
Answer: 36%

Question: And the “Population Mitochondria Different-Phenotype (%)” value [5]?
Answer: 15%

Question: And the “Population Mitotic Cells (%)” value [5]?
Answer: 68%

Question: And the “Population Normal (%)” value [5]?
Answer: 44%

Question: What about the “Population Pyknosed Nuclei (%)” value [5] of the same compound?
Answer: 8%

Question: What about the “Population Tubulin-Different-Phenotype (%)” value [5] of the same compound?
Answer: 26%

Question: And the “Total Cell Count” value [5]?
Answer: 629

Question: And the “Population Apoptotic (%)” value [6]?
Answer: 0%

Question: What about the “Population Fragmented Nuclei (%)” value [6] of the same compound?
Answer: 91%

Question: And the “Population Healthy Nuclei (%)” value [6]?
Answer: 1%

Question: What about the “Population Hoechst High Intensity Objects (%)” value [6] of the same compound?
Answer: 60%

Question: What about the “Population Membrane Permeable-Phenotype (%)” value [6] of the same compound?
Answer: 0%

Question: And the “Population Mitochondria Different-Phenotype (%)” value [6]?
Answer: 20%

Question: And the “Population Mitotic Cells (%)” value [6]?
Answer: 100%

Question: And the “Population Normal (%)” value [6]?
Answer: 39%

Question: And the “Population Pyknosed Nuclei (%)” value [6]?
Answer: 6%

Question: And the “Population Tubulin-Different-Phenotype (%)” value [6]?
Answer: 60%

Question: What about the “Total Cell Count” value [6] of the same compound?
Answer: 891

Question: And the “Population Apoptotic (%)” value [7]?
Answer: 28%

Question: And the “Population Fragmented Nuclei (%)” value [7]?
Answer: 17%

Question: And the “Population Healthy Nuclei (%)” value [7]?
Answer: 71%

Question: What about the “Population Hoechst High Intensity Objects (%)” value [7] of the same compound?
Answer: 36%

Question: And the “Population Membrane Permeable-Phenotype (%)” value [7]?
Answer: 25%

Question: And the “Population Mitochondria Different-Phenotype (%)” value [7]?
Answer: 9%

Question: What about the “Population Mitotic Cells (%)” value [7] of the same compound?
Answer: 71%

Question: And the “Population Normal (%)” value [7]?
Answer: 63%

Question: And the “Population Pyknosed Nuclei (%)” value [7]?
Answer: 11%

Question: And the “Population Tubulin-Different-Phenotype (%)” value [7]?
Answer: 50%

Question: What about the “Total Cell Count” value [7] of the same compound?
Answer: 733

Question: And the “Population Apoptotic (%)” value [8]?
Answer: 15%

Question: What about the “Population Fragmented Nuclei (%)” value [8] of the same compound?
Answer: 16%

Question: What about the “Population Healthy Nuclei (%)” value [8] of the same compound?
Answer: 80%

Question: And the “Population Hoechst High Intensity Objects (%)” value [8]?
Answer: 27%

Question: And the “Population Membrane Permeable-Phenotype (%)” value [8]?
Answer: 20%

Question: And the “Population Mitochondria Different-Phenotype (%)” value [8]?
Answer: 6%

Question: What about the “Population Mitotic Cells (%)” value [8] of the same compound?
Answer: 85%

Question: What about the “Population Normal (%)” value [8] of the same compound?
Answer: 72%

Question: What about the “Population Pyknosed Nuclei (%)” value [8] of the same compound?
Answer: 2%

Question: What about the “Population Tubulin-Different-Phenotype (%)” value [8] of the same compound?
Answer: 58%

Question: And the “Total Cell Count” value [8]?
Answer: 1994
